Only some compounds are listed: those with a hit (about 1.6% of all), similar ones and a draw of the others.
HKDC1 inh – HKDC1 hexokinase inhibitors, primary screen, biochemical, fluorescence, uHTS | Q2TB90 | recombinant HKDC1, G6PDH/diaphorase resazurin coupled fluorescence | inhibition, % at 20 µM | 0.16% of 340,000 active | AID 493160, 2011;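 active = inhibition above about 35% when tested at 20 µM, limit read from the data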
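Assay system: in-house recombinant HK5 (HKDC1) enzyme. Input: HKDC1 at 5 µg/mL. Medium: Tris pH 8.0 buffer with MgCl2, Tween-20, BSA, BME. Dosing: single 20 µM dose. Schedule: 90 min reaction incubation at room temperature, dark. Signal: resazurin-to-resorufin fluorescence via G6PDH and diaphorase coupling, 525/613 nm. Controls: DMSO-enzyme wells negative, buffer-substituted wells positive.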
TDP2 inh – human TDP2 enzyme inhibitors, primary screen, biochemical, epi absorbance, recombinant enzyme; AID 720702, 2013; T5PNP hydrolysis, p-nitrophenol absorbance 415 nm; 0.34% of 370,000 active; Tyrosyl-DNA phosphodiesterase 2 (Homo sapiens), O95551; inhibition, % at 12.8 µM;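 active = inhibition above the mean of all tested compounds plus 3 SD, set per campaign, cut at about 25% in these data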
Target sequence (O95551 whole entry, looked up): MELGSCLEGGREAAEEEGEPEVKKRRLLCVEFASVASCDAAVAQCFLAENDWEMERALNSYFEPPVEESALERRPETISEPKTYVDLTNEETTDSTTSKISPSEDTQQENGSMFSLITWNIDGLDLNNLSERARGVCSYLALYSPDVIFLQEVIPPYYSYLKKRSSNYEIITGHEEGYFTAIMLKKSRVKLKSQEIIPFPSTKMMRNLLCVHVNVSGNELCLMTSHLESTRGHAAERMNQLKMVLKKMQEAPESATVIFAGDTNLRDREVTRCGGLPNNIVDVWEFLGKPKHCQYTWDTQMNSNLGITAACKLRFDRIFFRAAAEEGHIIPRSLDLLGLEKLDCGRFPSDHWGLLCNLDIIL
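System: recombinant human TDP2 / Amount: 120 nM TDP2 per well / Also added: 5 mM T5PNP chromogenic substrate / Doses: 12.8 µM single point, 1% DMSO / Incubation: 2 h at 37 °C / Detection: p-Nitrophenol epi absorbance / Evaluation: % inhibition relative to enzyme-containing and enzyme-free wells / Repeats: singlicate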
CTSL1 counter – Fasciola hepatica cathepsin L1 inhibitors, primary screen, counter-screen for PFM18AAP inhibitor project, biochemical, QFRET, fluorogenic peptide substrate | 0.49% of 300,000 active | AID 1906, 2009 | recombinant F. hepatica cathepsin L1, Z-Leu-Arg-MCA fluorescence | inhibition, % at 5.96 µM;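 active = inhibition above the mean of all tested compounds plus 3 SD, set per screening campaign, cut at about 17% in these data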
PAD4 FP inh – human PAD4 inhibitors, primary screen, biochemical, fluorescence polarization, 1536-well format; recombinant PAD4, RCA probe fluorescence polarization; Protein-arginine deiminase type-4 (Homo sapiens), Q9UM07; AID 485272, 2010; inhibition, % at 6.36 µM; 0.41% of 330,000 active;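 active = percent inhibition above a cutoff equal to the mean of all tested compounds plus 3 SD, cut at about 15% in these data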
UCH37 inh – inhibitors of human UCH37 deubiquitinase, primary screen, biochemical, Ub-AMC cleavage, fluorescence; purified proteasome/UCH37; Ubiquitin carboxyl-terminal hydrolase isozyme L5 (Homo sapiens), Q9Y5K5; inhibition, % (no concentration beside the values); 0.33% of 330,000 active;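 active = mean inhibition over replicate wells above about 20%, limit read from the data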
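Material: human UCH37 enzyme supplied as purified proteasome complex. Measure: % inhibition of Ub-AMC cleavage fluorescence. Medium: pH 7.4 Tris-HCl (50 mM) with ovalbumin, ATP-MgCl2, DTT. Times: 30 min preincubation with enzyme, 25 min cleavage at room temperature. Detection: AMC fluorescence intensity at 355/460 nm.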
GSTO1 inh – inhibitors of recombinant GSTO1, primary screen, counter-screen for RBBP9 inhibitor project, biochemical, fluorescence polarization; Glutathione S-transferase omega-1 (Homo sapiens), P78417; activity-based probe fluorescence polarization; inhibition, % at 5.96 µM; 1.1% of 300,000 active; AID 1974, 2009;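 active = inhibition above the campaign mean inhibition plus 3 SD, cut at about 35% in these data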
Numbers stand for hits; 0 = inactive; - = not tested or not shown.

SMILES | HKDC1 inh | TDP2 inh | CTSL1 counter | PAD4 FP inh | UCH37 inh | GSTO1 inh
Nc1nonc1NN=Cc1c(O)ccc2ccccc12 | - | - | - | - | 0 | -
CC(C)C[C@H](NC(=O)C1CC(=O)N(c2ccc3c(c2)OCO3)C1)C(=O)NCc1ccco1 (some centres undefined) | 0 | 0 | 27 | 0 | 0 | 0
O=C(O)CN1C(=O)/C(=C2\C(=O)N(Cc3ccccc3Cl)c3ccccc32)SC1=S | 51 | 0 | 0 | 0 | 0 | 0
COc1ccc(C(C)=NNc2ccc(F)cc2F)c(O)c1 | - | - | - | - | 0 | -
CC(=O)Nc1cccc(C(=O)NN=Cc2ccc(F)cc2)c1 | - | - | - | - | 0 | -
COc1cccc2nc3cc(C)c(C)cc3nc12 | 0 | 0 | 0 | 0 | - | 48
COc1cc(C=NNC(=O)COc2c(C)cc([N+](=O)[O-])cc2C)ccc1OC(=O)c1ccccc1Br | - | - | - | - | 0 | -
CC(C)(C)C(C(=O)Oc1ccccc1)c1ccccc1 (centres undefined) | 0 | 0 | - | 0 | 24 | -
N#CC(C(N)=O)=c1ccc2c(c1)N1C3=C(CCCC3)CC3CCCCC31N=2 (centres undefined) | - | - | - | - | 0 | -
N#CCC(=O)NN=Cc1cc(-c2ccccc2)n(-c2ccc(Cl)cc2)c1-c1ccccc1 | - | - | - | - | 0 | -
CC(CC(=O)Nc1ccc(N(C)C)cc1)=NNC(=O)c1ccc(Cl)cc1 | - | - | - | - | 0 | -
CCn1c2ccccc2c2cc(NC(=O)COC(=O)c3ccc(NC(=O)CC#N)cc3)ccc21 | 0 | 0 | 0 | 0 | 0 | 36
CCOC(=O)N1CCC(n2c(SCC(=O)NCCC3=CCCCC3)nc3ccccc3c2=O)CC1 | 0 | 0 | 0 | 0 | 24 | 0
CC1CC(C)CN(S(=O)(=O)c2ccc(NC(=S)NC(=O)c3ccccc3)cc2)C1 (centres undefined) | 0 | 0 | 19 | 0 | 0 | 0
NS(=O)(=O)c1ccc(N=Nc2c(O)ccc3ccccc23)cc1 | 0 | 0 | 0 | 0 | 0 | 0
CC1=CCC(C(=O)NN=Cc2cccs2)C(c2ccc(F)cc2)C1 (centres undefined) | - | - | - | - | 0 | -
CCCCN1C(=S)NC[C@@H]1c1ccccc1 | 0 | 0 | 0 | 0 | 0 | 0
CCCCC1=CC2=C(c3ccco3)C(=O)C(C)(OC(=O)c3ccc(OC)cc3)C(=O)C2=CN1CCCOC(C)C (centres undefined) | 0 | 0 | 0 | 0 | 0 | 0
CCc1ccc(NC(=O)COc2ccc(F)cc2C(=O)c2cnn(-c3ccccc3)c2)cc1 | 0 | 0 | 0 | 0 | 0 | 0
Cn1c(CS/C(N)=N/N=C/c2ccccc2)c(Br)c(=O)n1-c1ccccc1 | 0 | 0 | 37 | 0 | - | 0
NC(=S)N/N=C/c1c[nH]c2ccc(OCc3ccccc3)cc12 | 0 | - | 55 | 0 | - | 0
Cc1nc2ccccc2n1/N=C/c1ccc([N+](=O)[O-])s1 | 0 | 0 | 0 | 0 | - | 47
C=CCN(CC(=NO)c1sc(C(=O)OCC)nc1C)c1cccc(Br)c1 | - | - | - | - | 0 | -
CC(=O)N1c2ccc(S(=O)(=O)N3CCCC3C(=O)Nc3ccc(C)cc3)cc2CC1C (centres undefined) | 0 | 0 | 18.8 | 0 | 0 | 0
Clc1cc(Br)ccc1OCCOCCN1CCCC1 | 0 | 0 | 0 | 0 | 0 | 0
SMILES | HKDC1 inh | TDP2 inh | CTSL1 counter | PAD4 FP inh | UCH37 inh | GSTO1 inh
COC(=O)CN(C)C(=O)c1ccc(OC)c(OC2CCN(C(C)C)CC2)c1 | 0 | 0 | 52 | 0 | 0 | 0
CNC(=O)COC(=O)c1ccc([N+](=O)[O-])cc1Cl | 0 | 0 | 18 | 0 | 0 | 0
Cc1ccc(C)n1-c1ccc(C(=O)NN)s1 | 0 | 0 | 21 | 0 | 0 | 0
Cc1cc(C)c2sc(N(CCN(C)C)C(=O)c3cc(Cl)sc3Cl)nc2c1 | 0 | 0 | 17 | 0 | 0 | 0
NC(=S)N=Nc1c(O)[nH]c2ccccc12 | 0 | 0 | 0 | 0 | 0 | 0
COc1ccc(N=Cc2cc(Cc3ccccc3Cl)cc([N+](=O)[O-])c2O)cc1OC | 0 | - | 0 | 0 | 0 | 0
CC(C)=CC(=O)Nc1nnc(C)s1 | 0 | 0 | 0 | 0 | 28 | 0
CC1CCCCC1NC(=O)/C=C/c1nc2ccccc2s1 (centres undefined) | 0 | 0 | 23 | 0 | 0 | 0
CN1C(=O)CC(N2CCC(c3nc4ccccc4s3)CC2)C1=O (centres undefined) | 0 | 0 | 19 | 0 | 0 | 0
